# Source: the array DNA melting data of Ke et al. (doi:10.1101/2024.01.08.574731)
# Assays:
# [1] = folding enthalpy; higher = less favourable; fluorescence melt of hairpins on a sequencing array, two-state fit; settings: sodium 0.088 M
# Outline: (§1)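 Melting temperature and folding enthalpy were derived from bootstrapped two-state fits. The fitted temperatures were raised by 9.35 °C to agree with UV melts, and four replicates were combined by inverse variance. The underlying data were Cy3 fluorescence images of library hairpins, with annealed Cy3 and quencher oligos, on a sequenced MiSeq flow cell in 50 mM Na-HEPES pH 8.0, 25 mM NaCl, taken in 2.5 °C steps up to 60 °C, normalised to pre-quench Cy3 and to control constructs.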
# [2] = melting temperature; fluorescence melt of hairpins on a sequencing array, two-state fit, raised by 9.35 °C to match UV melts; settings: sodium 0.088 M
# Outline: as §1
Sequence,folding enthalpy [1] [kcal/mol],Tm [2] [°C]
GTGTACGAAAGTAACAC ((((((....))).))),-30,49.5
AGTGAGAAATCACT (((((....))))),-15.7,38.5
GTGTTCGAAAGAACGCAC ((((((....)))..))),-12.4,48.4
GTGTCCCGAAAGGGCCAC (((.(((....))).))),-23.8,56.4
GAGCTGCGAAAGCAACTC (((.(((....))).))),-31.8,51.2
GCACGGGCGAAAGCCTGC (((..(((....)))))),-12.7,45.2
GATCACGAAAGTGAGATC ((((((....)))..))),-17,48.5
GGCTCAGAAATGAGCC ((((((....)))))),-38.9,67
GTATCAGGAAACTGACAC ((.((((....)))).)),-22.7,32.1
GGAAGCGAAAGCTTTCC ((((((....))).))),-30.2,50.1
GTGGTCCCGAAAGGGCAC (((..(((....)))))),-14.8,42.5
GGTCAGGGAAACCTGATC (.(((((....))))).),-27.2,48.5
GTGTTCGAAAGAAACAC ((((((....))).))),-28.1,47.1
GATTGGGAAACCAATC ((((((....)))))),-35,52.3
GATCCGACCGCGGATC ((((((....)))))),-34.6,56.8
GTCAGAGGAAACTCCAAC ((..(((....)))..)),-4.46,17.2
GGAATACGAAAGTAGTCC (((.(((....))).))),-33.9,51.8
GCAACTGGAAACAGCTGC (((.(((....))).))),-35.8,46.2
GTTTGGCGAAAGCCGAAC (((.(((....))).))),-20.6,58.8
GATCCGGCAACGGATC ((((((....)))))),-35,67.8
GCCCAACGAAAGTTTGGC (((.(((....))).))),-28.1,50.2
GGTGAAACGAAAGTTACC (((..(((....)))))),-18,30.5
GGAGGGCCGAAAGGCTCC (((..(((....)))))),-9.45,39.4

Sequence,folding enthalpy [1] [kcal/mol],Tm [2] [°C]
GCGGTGGGAAACCGTCGC (((..((....))..))),-14.3,55.5
GGACTTCGAAAGAATCC (((.(((....)))))),-21.7,35.2
GGTGTTTCGAAAGAAACC (((..(((....)))))),-13.2,42.5
GATCATTAGGATGATC ((((((....)))))),-35.3,47.8
GGCAAAGGAAACTCTGCC ((((.((....)).)))),-32.1,36.2
GCTGCAGCGAAAGCTAGC (((..(((....)))))),-11.9,48.7
GCTTCTGGAAACAGAAGC (((((((....))))))),-49,64.9
GCATCGCGAAAGCAACGC ((.(.((....)).).)),-13.5,40.6
GTGAAAACGAAAGTTCAC (((..(((....)))))),-21.7,38.4
GCGTCTCGAAAGAGCCGC (((.(((....))).))),-42.6,56.5
GGTACCGAAAGGTGGACC ((((((....)))..))),-17,37.8
GCAGCAGGAAACTGCTAC (.(((((....))))).),-13.4,44.7
GGATACGAAAGTATATCC ((((((....)))..))),-18.3,34.5
GATCAGATCCTGATC ((((((...)))))),-37,48.2
GCGGTCGAAAGACGCGC ((((((....))).))),-30.8,65.6
GGGCTGGGAAACCAGTCC ((.((((....)))).)),-42.5,57.3
GATCGTGGGCACGATC ((((((....)))))),-40.1,56.8
GATCTCAGGTGAGATC ((((((....)))))),-32.2,53.6
GTAGAGCGAAAGCTATAC (((.(((....))).))),-23.4,51.6
GCGTAGCGAAAGCTCGGC ((..(((....)))..)),-7.84,39.9
GGGACTGAAAAGTCCC ((((((....)))))),-33.7,68.3
GATCGGTCTTCCGATC ((((((....)))))),-37.2,58.9
GCGGCCGGAAACGACCGC ((((.((....)).)))),-34.9,67.2

Sequence,folding enthalpy [1] [kcal/mol],Tm [2] [°C]
GCGGTAGCCCGC ((((....)))),-12.3,62
GAGTAACCGAAAGGTCTC (((..(((....)))))),-16.7,33.2
GGTGAACCGAAAGGTACC (((..(((....)))))),-18,37.8
GTATGCGAAAGCAGGTAC ((((((....)))..))),-13.2,30
GCTTGGCGAAAGCCTTGC ((..(((....)))..)),-18.1,43.5
ATCACGAAAGTGAT (((((....))))),-25.6,54.8
GTATAGCGAAAGCTGTAC (((.(((....))).))),-31.5,51.1
GATCTCTGCGAGATC ((((((...)))))),-19.3,52.8
GATCGAAGGTTCGATC ((((((....)))))),-31.2,52.1
GATCTTCTTAAAGATC ((((((....)))))),-32.7,46
GAGTCACGAAAGTGGCTC (((.(((....))).))),-39.4,64.7
GACCGCGAAAGCGATGTC ((((((....)))..))),-14.9,44.3
GACTCCCGAAAGGGGGTC (((.(((....))).))),-33.4,63.7
GGGCCCCGAAAGGGTCCC (((.(((....))).))),-27.4,65.2
GCAAGTCCGAAAGGATGC (((..(((....)))))),-16.1,37.7
GATCGGGCCTCCGATC ((((((....)))))),-36.6,59.7
CGGATCGGAAACGACCG (((.(((....)))))),-28.2,49.8
GGGTACGAAAGTAACCCC ((((((....)))..))),-21.9,54.2
GCGAGGCGAAAGCCATGC ((..(((....)))..)),-17.6,58.1
GTAAAACGAAAGTTCTAC (((.(((....))).))),-13.9,27.6
GTGTTCCGAAAGGAGCAC (((.(((....))).))),-41.8,59.3
GGTTTACCGAAAGGTACC (((..(((....)))))),-9.75,32.4
GTATCGGGAAACCGATAC (((((((....))))))),-42.3,62.2
